# CHO parental Ca: ATP-evoked calcium signal inhibitors, parental CHO, primary screen, counter-screen for OX1R antagonist project, cell-based, fluorescence, Fluo-8 calcium dye; hit rate 0.63% among 330,000; inhibition, % at 5.6 µM; parental CHO-K1, ATP-induced calcium, Fluo-8 fluorescence; AID 463079, 2010;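 active = inhibition above that plate's mean sample inhibition plus 3 SD, cut at about 26% in these data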;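 also: 0% = ATP-challenged DMSO wells and 100% = DMSO wells without ATP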
#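 Test system: parental CHO cells; detection: calcium-sensitive Fluo-8 fluorescence; evaluation: percent inhibition of calcium signal; also added: ATP as calcium-mobilizing challenge; repeats: one well per compound; control set: ATP-challenged DMSO wells low, unchallenged DMSO wells high; compound: single nominal dose of 5.6 µM per compound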
# TAAR1 agonist: human TAAR1 agonists, primary screen, Fluo-8 calcium fluorescence, CHO RD-HGA16 cells | Trace amine-associated receptor 1 (Homo sapiens), Q96RJ0 | vehicle wells 0%, saturating PEA agonist 100% | activation, % at 3 µM | hit rate 0.99% among 360,000 | AID 624467, 2012;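 active = activation above the mean activation of all test compounds in the run plus 3 SD, cut at about 38% in these data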
# Target sequence (Q96RJ0 whole entry, looked up): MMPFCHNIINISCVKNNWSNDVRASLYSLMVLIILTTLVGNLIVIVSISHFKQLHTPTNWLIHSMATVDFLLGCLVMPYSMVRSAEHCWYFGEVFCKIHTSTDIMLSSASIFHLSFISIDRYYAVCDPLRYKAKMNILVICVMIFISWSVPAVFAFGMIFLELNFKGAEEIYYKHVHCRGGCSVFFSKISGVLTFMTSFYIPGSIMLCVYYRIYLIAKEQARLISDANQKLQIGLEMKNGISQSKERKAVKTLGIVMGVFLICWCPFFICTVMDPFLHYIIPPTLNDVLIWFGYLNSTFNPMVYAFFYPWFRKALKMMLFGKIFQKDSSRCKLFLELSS
#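 System: CHO-derived RD-HGA16 cells with stable Gα16 and human TAAR1. Times: 17-24 h plating, Fluo-8 75 min 37 °C, 30 min RT. Measured by: calcium-sensitive Fluo-8 signal, excitation 470-495, emission 515-575 nm. Read-out basis: % activation relative to PEA EC100 response. Control set: DMSO and PEA EC100. Repeats: no replicates (n 1).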
# OX1R antag-1: OX1R (HCRTR1) antagonists, primary screen, fluorescence, CHO/OX1R cells, Fluo-8 calcium, orexin A. Orexin/Hypocretin receptor type 1 (Homo sapiens), O43613. Fluo-8 calcium fluorescence. inhibition, % at 5 µM. hit rate 0.43% among 330,000;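 active = inhibition above its plate's threshold, mean inhibition of all tested compounds on the plate plus 3 SD, cut at about 37% in these data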;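 also: 0% = orexin A challenge wells and 100% = SB-334867-A antagonist wells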
# OX1R antag-2: antagonists of human orexin 1 receptor (OX1R). Orexin/Hypocretin receptor type 1 (Homo sapiens), O43613. OX1R-expressing cells, FRET antagonist read-out. inhibition, % at 6.6 µM. hit rate 1.8% among 330,000. AID 485270, 2010; in the data active = inhibition mostly above about 38%, no sharp cut-off; inactive = mostly below about 40%;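 also: 0% = agonist challenge alone and 100% = reference antagonist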
# TAAR1 antag: human TAAR1 antagonists, primary screen, Fluo-8 calcium fluorescence, CHO RD-HGA16 cells; antagonist; hit rate 1.5% among 360,000; Trace amine-associated receptor 1 (Homo sapiens), Q96RJ0; inhibition, % at 3 µM;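 active = inhibition above a per-plate cutoff, the mean inhibition of test compounds on that plate plus 3 SD, cut at about 49% in these data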;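 also: 0% = DMSO plus EC80 beta-PEA response and 100% = DMSO alone without agonist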
#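 test system = CHO RD-HGA16 cells bearing hTAAR1 | replication = singlicate | controls = DMSO-only wells and EC80 β-PEA-stimulated wells | reagent = EC80 β-phenethylamine stimulus | read-out basis = percent inhibition of PEA-evoked calcium signal, max/basal emission ratio | schedule = seeding 17-24 h prior, 75-min 37 °C, 30-min RT dye loading | signal = kinetic Fluo-8 calcium fluorescence measurement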
# An asterisk follows results filed as active; / = no result shown. Sampled rows, rich in hits. Any-hit rate of the full collection: about 4%.
SMILES,CHO parental Ca,TAAR1 agonist,OX1R antag-1,OX1R antag-2,TAAR1 antag
N#C/C=C(/N)N1CCN(c2ccc(Cl)c(Cl)c2)CC1,1,38*,-11,23,17
COc1ccc(C2=Nn3c([n+](C)c4ccccc43)SC2)cc1,-18,2,-33,42*,12
Cc1ccc(NC(=O)CCN2C(=O)c3ccccc3C2=O)c(C)c1,-7,-1,-14,0,-1
Clc1cccc(-c2ccc(/C=N/n3cnnc3)o2)c1,-4,11,9,7,-3
Cc1ccc(OCc2cc(C(=O)NCc3ccc(OC(F)(F)F)cc3)no2)cn1,-8,41*,-1,10,48
Cc1cc(C)n(C(C)CC(=O)N2CCc3ccccc32)n1 (stereo not given),-9,0,-7,6,-13
CCN(CC(=O)NCc1cccs1)C(=O)c1cccc(S(=O)(=O)Nc2ccc(OC)cc2)c1,-22,3,-2,8,-17
O=C(Nc1ccc(Cl)cc1)Nc1cccnc1,2,48*,-7,11,40
COC(=O)c1cc2c(c3c4ccccc4n(S(=O)(=O)c4ccc(C)cc4)c13)C(=O)N(Cc1ccccc1)C2,/,-1,/,/,-13
O=C(Nc1ccc(Cl)cn1)c1cccc(F)c1,-4,3,-27,18,-21
CC(=O)Nc1ccc(N=c2cc([N+](=O)[O-])cc(Cl)n2O)cc1,-2,2,-5,66*,-7
O=[N+]([O-])c1cccc(NC(=S)Nc2nc(-c3ccccc3Cl)cs2)c1,64*,5,31,31,17
COCCNC(=O)/C(C#N)=C1\N=C(N)c2ccccc21,-8,2,-10,56,-11
COc1cccc(NC(=O)CN(C)C(=O)c2cn(-c3ccccc3)nc2-c2cccs2)c1,1,11,9,51*,61*
CCOC(=O)[C@@H]1CSCCS(=O)(=O)N1Cc1ccc(C(F)(F)F)cc1,/,-1,/,/,7
COc1ccc2oc3ccc(OC)cc3c(=O)c2c1,-5,1,-28,62*,-13
O=C(NNS(=O)(=O)c1cc(Cl)cc(Cl)c1)c1sccc1-n1cccc1,-25,10,0,69*,-4
O=C(Cn1ccc2cc(S(=O)(=O)N3CCCC3)ccc21)NCCc1ccccc1,-4,31,21,55*,-10
COc1ccc(-c2cc(C(=O)N(C)CCc3ccc(OC)c(OC)c3)c3ccccc3n2)cc1,/,12,/,/,49*
COc1ccc(NC(=O)C(C)N2c3cccc4cccc(c34)S2(=O)=O)cc1 (stereo not given),-20,9,-27,23,3
COc1ccc(OC)c(NC(=O)CN(Cc2ccc(F)cc2)C2CCCCC2)c1,45*,1,-1,46,-2
Nc1ccccc1-c1nc2ccccc2s1,-22,-2,-18,21,-14
CCOC(=O)c1c(C)oc2c1c(CN1CCN(C(=O)OCC)CC1)c(O)c1ccccc12,-15,4,1,70*,12
C[C@@H]1CN([C@H](C)CO)C(=O)c2cc(NC(=O)Nc3ccc(F)cc3)ccc2O[C@@H](C)CCCCO[C@@H]1CN(C)C(=O)CCCN(C)C,/,4,/,/,-14
Cc1cc(C)cc(NC(=O)CCn2c(=O)c3cccn3c3ccccc32)c1,-12,4,13,41*,6
SMILES,CHO parental Ca,TAAR1 agonist,OX1R antag-1,OX1R antag-2,TAAR1 antag
Cc1nc2ccccn2c1-c1csc(Nc2ccc(C(=O)O)cc2)n1,-23,3,-19,3,-14
COc1ccc(CC(N)c2csc(NC(=O)NCCc3ccccc3)n2)cc1 (stereo not given),/,38*,/,/,44
Cc1ccc2nc3nc(NCC4CCCO4)c(C(=O)NC4CCCC4)cc3c(=O)n2c1 (stereo not given),-17,5,-19,43,2
CC(C)(C)C(=O)N1CCN(c2ccc([N+](=O)[O-])cc2Cl)CC1,0,9,-10,17,31
O=C(CSc1ccc([N+](=O)[O-])cc1)Nc1cccc(S(=O)(=O)Nc2ccccc2F)c1,46*,12,32,23,39
NS(=O)(=O)c1ccc(CCn2c(=S)[nH]c3ccccc3c2=O)cc1,-7,38*,-10,6,61*
CCN(CC)S(=O)(=O)c1ccc(Cl)c(C(=O)Nc2ccc(Cl)cc2[N+](=O)[O-])c1,50*,3,13,36,34
COc1ccc(C(=O)NCCCNC(=O)c2cc3ccccc3[nH]2)cc1OC,-22,3,-5,70*,-10
CC(C)CCC(C)NC(=O)Cc1ccc(S(=O)(=O)N2CCOCC2)s1 (stereo not given),-19,2,-17,-6,-24
CCOC(=O)CSCC(=O)N1N=C(c2cccs2)CC1c1ccc(F)cc1 (stereo not given),-10,1,-25,13,-23
O=c1c(-c2ccc(Cl)cc2)[n+]([O-])c2ccccc2n1OCc1ccccn1,-4,5,-1,8,3
CC(C)OCCCNC(=O)c1cn(C)c2ccc(S(=O)(=O)N(C)C3CCCCC3)cc2c1=O,-7,3,-10,3,7
CC(O)[C@H]1CNC(=S)N1CCc1cccc(F)c1 (stereo not given in full),-11,4,-8,12,3
COCCCn1c(=N)c(C(=O)NCc2ccc3c(c2)OCO3)cc2c(=O)n3ccccc3nc21,-12,-2,-18,59*,15
C=CCN1C[C@H](COC(=O)CSc2ccccc2)Oc2cccc(F)c2S1(=O)=O,/,2,/,/,28
CC(NC(=O)c1cc([N+](=O)[O-])cc([N+](=O)[O-])c1)c1ccc(-n2ccnc2)cc1 (stereo not given),-10,-2,-22,64*,-5
CC1(c2ccc(OC(F)F)cc2)NC(=O)N(CC(=O)NC2CCCCC2)C1=O (stereo not given),-18,20,-9,2,9
CCc1noc(C)c1C(=O)OCC(=O)Nc1nc(-c2ccc(F)c(F)c2)cs1,36*,13,69*,21,69*
COc1cc(C(=O)NNC(=S)NC(=O)/C=C/c2ccccc2)cc(OC)c1OC,-17,39*,-15,2,23
CCC1(c2ccc(F)cc2)NC(=O)N(CC(=O)N2CCc3ccccc32)C1=O (stereo not given),-8,68*,2,-3,24
CCc1c(-c2ccc(F)cc2F)ncn1CCc1ccccc1OC,/,15,/,/,1
COc1cc(OC)c(C2CC(=O)N3CN(C)CSC3=C2C#N)cc1OC (stereo not given),-10,8,9,11,-27
CN(CC(=O)Nc1ccc(F)cc1)C(=O)Cn1cnc2ccc(Cl)cc2c1=O,-20,1,-15,-1,5
O=C(CN(c1ccc(F)cc1)S(=O)(=O)c1ccccc1)NC1CCCCCC1,-18,0,-40,-4,-22
Cc1cc(C(C#N)c2ccccc2)n2ncnc2n1 (stereo not given),-3,5,-2,26,-1

# High-throughput results (PubChem)
